PAX8 inh HTS – PAX8 transcriptional activity inhibition. RMG-I TPO-luciferase reporter, SteadyGlo, 24 h. inhibition, % at 12.6 µM. 360,000 tested, 1.2% active;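 active means mean replicate inhibition at least 60% with every replicate also reaching 60%; inconclusive means only one of the two criteria is met; inactive means mean below 60% and not all replicates reaching 60%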;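 further: luciferase light reporting Pax8 driven TPO promoter activity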
Env fusion inh – HIV envelope-mediated fusion inhibition. HeLa-JRFL Env/CEM21 cell fusion, luciferase. inhibition, % at 12.3 µM. 360,000 tested, 1.1% active. AID 651610;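 active means mean replicate inhibition score of at least 50 and every replicate individually at or above 50; inconclusive means only one of the two criteria met; inactive means mean below 50 and not all replicates reaching 50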
FN deposit inh – fibronectin deposition inhibition; AH1F fibroblasts, Alexa488-fibronectin deposition fluorescence, overnight; inhibition, % at 12.6 µM; 350,000 tested, 0.086% active;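 active means mean inhibition across replicates of 30% or more, regardless of how many single replicates reach that level; inconclusive means mean under 30% yet at least half of replicates reach 30%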
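Material: AH1F fibroblast monolayer depositing Alexa488-labelled fibronectin into matrix | Input: 10000 AH1F cells/well | Medium: DMEM plus 2% serum, read in PBS | Reagent: Alexa488-fibronectin, 24 nM final in well | Compound dosing: One dose per compound, pinned | Schedule: 1 h adhesion, overnight exposure | Measured by: Fluorescence at 485 nm excitation, 525 nm emission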
PGC1a acetyl inh – modulators of PGC1a acetylation. U2OS PGC1a acetylation, AlphaScreen anti-acetyl-lysine; with virally co-expressed GCN5 acetyltransferase. inhibition, % at 15.6 µM. 350,000 tested, 0.17% active. AID 651687;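 active means every replicate shows inhibition of at least 40%; inconclusive means mean inhibition at least 40% but some replicate below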
F508del corr – correctors of CFTR F508del function in bronchial epithelial cells. CFBE cells, YFP halide quenching; stimulated with forskolin plus potentiator P3; % fluorescence drop versus neutral controls. activity (quench increase), % at 7.58 µM. 350,000 tested, 0.36% active;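 active means mean added fluorescence quench of at least 8% versus neutral control, with both replicates also reaching 8%; inconclusive means only one of the mean or replicate conditions met; inactive means mean below 8% and not both replicates reaching 8%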;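 further: cells transiently co-express mutant CFTR-F508del with the halide-sensitive YFP; corrector assay measuring rescue of mutant channel to the surface after 24 h compound exposure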
EWS-Fli inh – blocks EWS/Fli oncoprotein-driven transcription; A673 NR0B1-luciferase reporter, viability-normalised; inhibition, % at 12.6 µM; 350,000 tested, 0.67% active; AID 651661;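 active means mean inhibition of at least 50% after viability correction, with every replicate also passing that limit; inconclusive means mean reaches 50% but only one of two replicates passes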;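 further: firefly luciferase signal divided by Alamar Blue viability fluorescence both relative to DMSO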
Large screens that a line does not name were inactive; [ ] = dose if it differs, or a comment. Only some compounds are listed: those with a hit (about 2.3% of all), similar ones and a draw of the others.

COC(=O)[C@]12C[C@H](CC(=O)NCc3ccc(OC)c(OC)c3)C(=O)N(CCc3ccc(OC)c(OC)c3)C1=C[C@H](C(C)(C)C)O[C@@H]2C	Env fusion inh 58 (no result: PGC1a acetyl inh)
Cc1ccc(S(=O)(=O)N[C@@H]2CC[C@H](CC(=O)NC3CCCCC3)O[C@H]2CO)cc1	none
CC(=O)Nc1ccc2c(c1)C(=O)N(C)[C@@H]1CC[C@H](CC(=O)NCC3CC3)O[C@H]1CO2	none
CSc1ncnc2c1ncn2CCCN[C@H](C)c1cccc2ccccc12	Env fusion inh 58
C[C@@H]1CCCCO[C@H](CN(C)S(=O)(=O)c2ccc(F)cc2)[C@H](C)CN([C@H](C)CO)C(=O)c2cc(NC(=O)Nc3ccc(F)cc3)ccc2O1	none
CC(C)CCN1CCN=C1Nc1ccccc1	Env fusion inh 60
CO[C@@H]1CN(C)C(=O)c2ccc(NS(=O)(=O)C3CCCCC3)cc2OC[C@H](C)NC[C@H]1C	none
C[C@H](O)C#Cc1ccc2c(c1)O[C@H](CN(C)Cc1ccc(-c3ccccc3)cc1)[C@H](C)CN([C@@H](C)CO)S2(=O)=O	PAX8 inh HTS 81 (no result: Env fusion inh, FN deposit inh)
C[C@@H]1CCCCO[C@@H](CN(C)Cc2ccccc2)[C@H](C)CN([C@@H](C)CO)C(=O)c2cc(NC(=O)Nc3cccc4ccccc34)ccc2O1	none
CCCC(=O)NC(c1ccc(C(C)C)cc1)c1ccc2cccnc2c1O (stereo not drawn)	PAX8 inh HTS 95, F508del corr 12 (no result: PGC1a acetyl inh)
CN(C)c1ccc2c(c1)[C@H]1C[C@@H](CC(=O)N3CCCCC3)O[C@@H](CO)[C@H]1O2	none (no result: PAX8 inh HTS, Env fusion inh, PGC1a acetyl inh)
Cc1cccc(C)c1OCC(O)Cn1c2ccccc2c2ccccc21 (stereo not drawn)	Env fusion inh 57 (no result: PAX8 inh HTS, F508del corr, EWS-Fli inh)
COc1ccc(S(=O)(=O)Nc2ccc3c(c2)C(=O)N([C@H](C)CO)C[C@@H](C)[C@H](CN(C)S(=O)(=O)c2ccc(F)cc2)OCCCC[C@H](C)O3)cc1	PAX8 inh HTS 79 (no result: FN deposit inh)
CN(C)C(=O)N1CCN(S(=O)(=O)c2ccc3ccccc3c2)CC1	none (no result: PGC1a acetyl inh)
Cc1noc(C)c1S(=O)(=O)Nc1ccc2c(c1)C(=O)N([C@H](C)CO)C[C@H](C)[C@@H](CN(C)C(=O)NC1CCCCC1)OCCCC[C@H](C)O2	none (no result: FN deposit inh, PGC1a acetyl inh)
C[C@H](CO)N1C[C@H](C)[C@H](CN(C)S(=O)(=O)c2ccc(Cl)cc2)OCCCC[C@H](C)Oc2ccc(NC(=O)Nc3ccccc3)cc2C1=O	PAX8 inh HTS 65 (no result: FN deposit inh)
COc1cccc(-c2ccc3c(c2)[C@H]2[C@H](CCN2S(=O)(=O)c2ccccc2F)[C@@H](CO)N3)c1	PAX8 inh HTS 101 (no result: Env fusion inh)
O=C(NC1CCCN(Cc2ccc(Cl)cc2)C1)c1c(F)cccc1F (stereo not drawn)	none
COc1ccccc1S(=O)(=O)N1CC[C@H]2[C@H](CO)Nc3ccc(-c4ccc(F)cc4)cc3[C@H]21	PAX8 inh HTS 72 (no result: Env fusion inh)
CN(c1ccccc1)S(=O)(=O)c1ccc(NC(=O)c2nc(S(C)(=O)=O)ncc2Cl)cc1	PAX8 inh HTS 133, EWS-Fli inh 58 (no result: PGC1a acetyl inh)
COc1cccc(S(=O)(=O)N2CCCCN3[C@H](CO)[C@H](c4ccc(C#CC(C)C)cc4)[C@@H]3C2)c1	PAX8 inh HTS 71 (no result: Env fusion inh, FN deposit inh)
COc1ccc([C@@H]2[C@@H]3C(=O)N(C(C)(C)C)C(=O)[C@@H]3[C@]3(C)C(=O)N(c4ccccc4)C(=O)N23)cc1	none (no result: PGC1a acetyl inh)
C[C@H]1CN([C@@H](C)CO)C(=O)c2cccc(NC(=O)Nc3ccc(F)cc3)c2O[C@H]1CN(C)S(=O)(=O)c1cccs1	none
C=CCn1c(SCC(=O)NCc2ccco2)nc2sc3c(c2c1=O)CCCC3	none (no result: PAX8 inh HTS, Env fusion inh, FN deposit inh, F508del corr, EWS-Fli inh)
CO[C@@H]1CN(C)C(=O)c2cc(NC(=O)NC(C)C)ccc2OC[C@@H](C)N(Cc2ccc(-c3ccccn3)cc2)C[C@@H]1C	none (no result: PAX8 inh HTS, Env fusion inh)
CCc1cc(-c2[nH]ncc2-c2ccc(OC)cc2)c(O)cc1O	none (no result: PGC1a acetyl inh)
Cc1ccc(S(=O)(=O)NCCC(=O)NNC(=O)c2ccccc2Cl)cc1C	none
COc1cc(/C=C2/SC(=S)N(Cc3ccccc3)C2=O)cc(Cl)c1O	F508del corr 8.1
Nc1ccc(-c2nc3ccc(C(=O)O)cc3s2)cc1	PAX8 inh HTS 102.6, Env fusion inh 69.2, EWS-Fli inh 84.5 (no result: PGC1a acetyl inh, F508del corr)
COC(=O)c1c(CC[C@@H](CO)NC(=O)N[C@H](Cn2cc(Cc3ccccc3)nn2)C(C)C)oc(C(C)=O)c1C(=O)OC	none (no result: FN deposit inh)
C[C@@H]1CN([C@@H](C)CO)C(=O)c2cccc(NC(=O)c3ccncc3)c2O[C@H]1CN(C)S(=O)(=O)c1cccs1	none (no result: PAX8 inh HTS, Env fusion inh, FN deposit inh)
COc1ccc(C#Cc2ccc3c(c2)[C@H]2[C@H](CCN2Cc2ccncc2)[C@@H](CO)N3)cc1	none (no result: PAX8 inh HTS, Env fusion inh, PGC1a acetyl inh, EWS-Fli inh)
O=C(C[C@@H]1CC[C@@H](NC(=O)Cc2cccnc2)[C@@H](CO)O1)Nc1ccc(-c2ccccc2)cc1	none
C=CC(=O)N1C/C(=C/c2ccc(F)cc2)C(=O)/C(=C\c2ccc(F)cc2)C1	PAX8 inh HTS 100, Env fusion inh 111, PGC1a acetyl inh 83, EWS-Fli inh 87
C/C=C1\COC(C(=O)NCc2cccc(OC)c2OC)(C(F)(F)F)C=C1C=C1CCCCC1 (stereo not drawn)	Env fusion inh 71
CCOC(=O)c1cccc(NS(=O)(=O)c2ccc(NC(C)=O)cc2)c1	Env fusion inh 106 (no result: FN deposit inh, F508del corr, EWS-Fli inh)
O=C(C[C@H]1CC[C@H]2[C@@H](COC[C@H](O)CN2CCC(F)(F)F)O1)NCc1ccc(Oc2ccccc2)cc1	Env fusion inh 56[16.7 µM]
C[C@@H]1CN([C@H](C)CO)C(=O)c2cc(C#CC3CC3)cnc2O[C@@H]1CN(C)C(=O)c1ccncc1	none (no result: PAX8 inh HTS, FN deposit inh)
CC(=O)Oc1ccc(C(=O)Cc2ccc3ccccc3n2)c(O)c1C	EWS-Fli inh 55.4 (no result: PGC1a acetyl inh)
Oc1ccc(/C=N/Nc2nc(-c3ccc(Cl)cc3)cc(C(F)(F)F)n2)cc1	PGC1a acetyl inh 64 (no result: F508del corr)
Cc1cc(NC(=O)CS(=O)(=O)c2cn(Cc3cccc(C(F)(F)F)c3)c3ccccc23)no1	Env fusion inh 77.5
CC1CCN(S(=O)(=O)c2ccc3c(c2)CC(C)N3C(=O)C2CCC2)CC1 (stereo not drawn)	none (no result: PGC1a acetyl inh)
N#Cc1ccccc1Sc1ccccc1C(=O)OCC(=O)NC12CC3CC(CC(C3)C1)C2	none (no result: PGC1a acetyl inh, F508del corr, EWS-Fli inh)
C[C@H](CO)N1C[C@H](C)[C@H](CN(C)Cc2ccccc2)OCCCC[C@H](C)Oc2ccc(NC(=O)Nc3cccc4ccccc34)cc2C1=O	Env fusion inh 113.8[16.7 µM]
Cc1cc(NC(=O)c2ccc([N+](=O)[O-])o2)ccc1NC(=O)c1ccco1	PAX8 inh HTS 98.9 (no result: PGC1a acetyl inh, F508del corr)
C[C@@H]1CN([C@H](C)CO)C(=O)c2cc(NC(=O)Nc3ccc4c(c3)OCO4)ccc2O[C@@H](C)CCCCO[C@H]1CN(C)C(=O)C1CCCCC1	none (no result: PAX8 inh HTS, FN deposit inh)
Cc1noc(C)c1S(=O)(=O)Nc1ccc2c(c1)C(=O)N([C@H](C)CO)C[C@@H](C)[C@H](CN(C)C(=O)Nc1ccc(C(F)(F)F)cc1)OCCCC[C@@H](C)O2	PAX8 inh HTS 87 (no result: FN deposit inh)
COc1cccc(/C=C2\SC(=S)N(CCC(=O)Nc3ccc(O)cc3)C2=O)c1	none
